ChEMBL document CHEMBL1124186, “Synthesis and evaluation of tylosin-related macrolides modified at the aldehyde function: a new series of orally effective antibiotics” (1988)
In brackets after ≈: the same amount, converted by molar mass.

How the values were obtained:
Haemophilus influenzae [1] = assay: In vitro antimicrobial activity against aerobic bacteria Haemophilus influenzae 465; format: functional
[2] = test system: Staphylococcus epidermidis; assay: In vitro antimicrobial activity against Staphylococcus epidermidis EPI1; format: functional
Haemophilus influenzae [3] = assay: In vitro antimicrobial activity against aerobic bacteria Haemophilus influenzae 76; format: functional
Staphylococcus aureus [4] = assay: In vitro antimicrobial activity against aerobic bacteria Staphylococcus aureus V135; format: functional
[5] = test system: Haemophilus parainfluenzae; assay: In vitro antimicrobial activity against aerobic bacteria Haemophilus parainfluenzae 9796; format: functional
Mus musculus [6] = assay: Peripheral plasma levels in mice after oral administration of 100 mg/kg dose for 0.5 hr; format: functional, organism-based; design: dose 100 mg/kg
How it was run: (§1)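 Mice were given the compound orally and sampled for peripheral plasma at each time point. Plasma was assayed microbiologically against Micrococcus luteus seeded in Antibiotic Medium 1. Inhibition zone sizes were read, and concentrations were calculated from each compound's own standard curve. Each value is the mean of five mice per time point.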

Anaerococcus prevotii = assay: In vitro antimicrobial activity against anaerobic bacteria peptococcus prevoti 1281; format: functional
Mus musculus [7] = assay: Peripheral plasma levels in mice after oral administration of 50 mg/kg dose for 0.25 hr; format: functional, organism-based; design: dose 50 mg/kg; how it was run: as §1
[8] = test system: Bacteroides thetaiotaomicron; assay: In vitro antimicrobial activity against anaerobic bacteria bacteroides thetaiotaomicron 1438; format: functional
Mus musculus [9] = assay: Peripheral plasma levels in mice after oral administration of 50 mg/kg dose for 2 hr; format: functional, organism-based; design: dose 50 mg/kg; how it was run: as §1
Haemophilus influenzae [10] = assay: In vitro antimicrobial activity against Haemophilus influenzae.; format: functional
[11] = test system: Prevotella melaninogenica; assay: In vitro antimicrobial activity against anaerobic bacteria bacteroides melaninogenicus 1856,; format: functional
Fusobacterium = assay: In vitro antimicrobial activity against anaerobic bacteria fusobacterium symbiosum 1470; format: functional
[12] = test system: Staphylococcus epidermidis; assay: In vitro antimicrobial activity against aerobic bacteria Streptococcus epi 270; format: functional
Bacteroides fragilis [13] = assay: In vitro antimicrobial activity against anaerobic bacteria bacteroides fragilis 1877; format: functional
Eikenella corrodens = assay: In vitro antimicrobial activity against anaerobic bacteria bacteroides corrodens 1874; format: functional
[14] = test system: Peptoniphilus asaccharolyticus; assay: In vitro antimicrobial activity against anaerobic bacteria peptococcus asaccharolyticus 1302; format: functional
Mus musculus [15] = assay: Peripheral plasma levels in mice after oral administration of 100 mg/kg dose for 4 hr; format: functional, organism-based; design: dose 100 mg/kg; how it was run: as §1
Mus musculus [16] = assay: Peripheral plasma levels in mice after oral administration of 100 mg/kg dose for 2 hr; format: functional, organism-based; design: dose 100 mg/kg; how it was run: as §1
Streptococcus [17] = assay: In vitro antimicrobial activity against aerobic bacteria Streptococcus B 5; format: functional
Streptococcus [18] = assay: In vitro antimicrobial activity against aerobic bacteria Streptococcus D 8043; format: functional
Staphylococcus aureus [19] = assay: In vitro antimicrobial activity against aerobic bacteria Staphylococcus aureus X400; format: functional
Mus musculus [20] = assay: Peripheral plasma levels in mice after oral administration of 100 mg/kg dose for 0.25 hr; format: functional, organism-based; design: dose 100 mg/kg; how it was run: as §1
Bacteroides fragilis [21] = assay: In vitro antimicrobial activity against anaerobic bacteria bacteroides fragilis 111; format: functional
Enterococcus faecium = assay: In vitro antimicrobial activity against Streptococcus faecium X66; format: functional, streptococcus fae-cium
[22] = test system: Peptostreptococcus anaerobius; assay: In vitro antimicrobial activity against anaerobic bacteria eubacterium peptostreptococcus anaerobius 1428,; format: functional
Streptococcus [23] = assay: In vitro antimicrobial activity against aerobic bacteria Streptococcus D 2041; format: functional
[24] = In vitro antimicrobial activity against anaerobic bacteria peptostreptococcus intermedius 1264; format: functional
Clostridium perfringens = assay: In vitro antimicrobial activity against anaerobic bacteria clostridium perfringens 81,; format: functional
Streptococcus [25] = assay: In vitro antimicrobial activity against aerobic bacteria Streptococcus B 14; format: functional
Mus musculus [26] = assay: Peripheral plasma levels in mice after oral administration of 50 mg/kg dose for 1 hr; format: functional, organism-based; design: dose 50 mg/kg; how it was run: as §1
Streptococcus pneumoniae [27] = assay: In vitro antimicrobial activity against aerobic bacteria Streptococcus pneumoniae B1-438; format: functional, streptococcus pneum
Haemophilus influenzae [28] = assay: In vitro antimicrobial activity against aerobic bacteria Haemophilus influenzae MX366,; format: functional
Clostridioides difficile = assay: In vitro antimicrobial activity against anaerobic bacteria Clostridium difficile 2994; format: functional
Collinsella aerofaciens = assay: In vitro antimicrobial activity against anaerobic bacteria aerofaciens 1235; format: functional
Streptococcus pneumoniae [29] = assay: In vivo effective dose against experimental infections in mice Streptococcus pneumoniae administered sc; format: functional
Mus musculus [30] = assay: Peripheral plasma levels in mice after oral administration of 50 mg/kg dose for 0.5 hr; format: functional, organism-based; design: dose 50 mg/kg; how it was run: as §1
[31] = test system: Fusobacterium necrophorum; assay: In vitro antimicrobial activity against anaerobic bacteria usobacterium necrophorum 6054A; format: functional
Streptococcus pneumoniae [32] = assay: In vivo effective dose against experimental infections in mice Streptococcus pneumoniae park when administered orally; format: functional; conditions: po
Bacteroides fragilis [33] = assay: In vitro antimicrobial activity against anaerobic bacteria bacteroides fragilis 1936B,; format: functional
Chlamydia trachomatis = assay: In vitro antimicrobial activity against chlamydia trachomatis.; format: functional
Mus musculus [34] = assay: Peripheral plasma levels in mice after oral administration of 50 mg/kg dose for 4 hr; format: functional, organism-based; design: dose 50 mg/kg; how it was run: as §1
Staphylococcus aureus [35] = assay: In vitro antimicrobial activity against Staphylococcus aureus X1; format: functional
[36] = test system: Prevotella melaninogenica; assay: In vitro antimicrobial activity against anaerobic bacteria bacteroides melaninogenicus 2736; format: functional
Phocaeicola vulgatus = assay: In vitro antimicrobial activity against anaerobic bacteria bacteroides vulgatus 1211; format: functional
Mus musculus [37] = assay: Peripheral plasma levels in mice after oral administration of 100 mg/kg dose for 1 hr; format: functional, organism-based; design: dose 100 mg/kg; how it was run: as §1
Cutibacterium acnes = assay: In vitro antimicrobial activity against anaerobic bacteria propionibacterium acnes 79; format: functional
Streptococcus [38] = assay: In vitro antimicrobial activity against aerobic bacteria Streptococcus D 9960; format: functional
Clostridium septicum = assay: In vitro antimicrobial activity against anaerobic bacteria clostridium septicum 1128; format: functional
[39] = test system: Staphylococcus epidermidis; assay: In vitro antimicrobial activity against aerobic bacteria Streptococcus epi 222; format: functional
Staphylococcus aureus [40] = assay: In vitro antimicrobial activity against aerobic bacteria Staphylococcus aureus V41; format: functional
Staphylococcus aureus [41] = assay: In vitro antimicrobial activity against aerobic bacteria Staphylococcus aureus 513E; format: functional
Staphylococcus aureus [42] = assay: In vitro antimicrobial activity against aerobic bacteria Staphylococcus aureus V140,; format: functional

Structure (SMILES): CC[C@H]1OC(=O)C[C@@H](O)[C@H](C)[C@@H](O[C@@H]2O[C@H](C)[C@@H](O)[C@H](N(C)C)[C@H]2O)[C@@H](CCOc2ccc(C(=O)c3ccccc3)cc2)C[C@@H](C)C(=O)/C=C/C(C)=C/[C@@H]1CO[C@@H]1O[C@H](C)[C@@H](O)[C@@H](OC)[C@H]1OC
- MIC (Haemophilus influenzae [1]): 32 µg/mL (≈ 33.5 µM)
- MIC [2]: 0.25 µg/mL (≈ 0.262 µM)
- MIC (Haemophilus influenzae [3]): 16 µg/mL (≈ 16.8 µM)
- MIC (Staphylococcus aureus [4]): 0.5 µg/mL (≈ 0.524 µM)
- MIC [5]: 32 µg/mL (≈ 33.5 µM)
- Concentration (Mus musculus [6]): 1.1 µg/mL
- MIC (Anaerococcus prevotii): 2 µg/mL (≈ 2.1 µM)
- Concentration (Mus musculus [7]): 0.1 µg/mL
- MIC [8]: 4 µg/mL (≈ 4.19 µM)
- Concentration (Mus musculus [9]): 1.8 µg/mL
- MIC (Haemophilus influenzae [10]): 16 µg/mL (≈ 16.8 µM)
- MIC [11]: < 0.5 µg/mL
- MIC (Fusobacterium): 2 µg/mL (≈ 2.1 µM)
- MIC [12]: > 128 µg/mL
- MIC (Bacteroides fragilis [13]): 2 µg/mL (≈ 2.1 µM)
- MIC (Eikenella corrodens): 2 µg/mL (≈ 2.1 µM)
- MIC [14]: < 0.5 µg/mL
- Concentration (Mus musculus [15]): 1.2 µg/mL
- Concentration (Mus musculus [16]): 2 µg/mL
- MIC (Streptococcus [17]): 1 µg/mL (≈ 1.05 µM)
- MIC (Streptococcus [18]): 0.25 µg/mL (≈ 0.262 µM)
- MIC (Staphylococcus aureus [19]): 0.25 µg/mL (≈ 0.262 µM)
- Concentration (Mus musculus [20]): 1.3 µg/mL
- MIC (Bacteroides fragilis [21]): 2 µg/mL (≈ 2.1 µM)
- MIC (Enterococcus faecium): 0.25 µg/mL (≈ 0.262 µM)
- MIC [22]: < 0.5 µg/mL
- MIC (Streptococcus [23]): 0.5 µg/mL (≈ 0.524 µM)
- MIC [24]: < 0.5 µg/mL
- MIC (Clostridium perfringens): < 0.5 µg/mL
- MIC (Streptococcus [25]): 1 µg/mL (≈ 1.05 µM)
- Concentration (Mus musculus [26]): 0.1 µg/mL
- MIC (Streptococcus pneumoniae [27]): 128 µg/mL (≈ 134 µM)
- MIC (Haemophilus influenzae [28]): 16 µg/mL (≈ 16.8 µM)
- MIC (Clostridioides difficile): < 0.5 µg/mL
- MIC (Collinsella aerofaciens): < 0.5 µg/mL
- ED50 (Streptococcus pneumoniae [29]): > 20 mg/kg
- Concentration (Mus musculus [30]): 0.4 µg/mL
- MIC [31]: 4 µg/mL (≈ 4.19 µM)
- ED50 (Streptococcus pneumoniae [32]): > 50 mg/kg
- MIC (Bacteroides fragilis [33]): 4 µg/mL (≈ 4.19 µM)
- MIC (Chlamydia trachomatis): > 2 µg/mL
- Concentration (Mus musculus [34]): 0.8 µg/mL
- MIC (Staphylococcus aureus [35]): 0.25 µg/mL (≈ 0.262 µM)
- MIC [36]: 2 µg/mL (≈ 2.1 µM)
- MIC (Phocaeicola vulgatus): < 0.5 µg/mL
- Concentration (Mus musculus [37]): 2.3 µg/mL
- MIC (Cutibacterium acnes): < 0.5 µg/mL
- MIC (Streptococcus [38]): 0.5 µg/mL (≈ 0.524 µM)
- MIC (Clostridium septicum): < 0.5 µg/mL
- MIC [39]: 0.12 µg/mL (≈ 0.126 µM)
- MIC (Staphylococcus aureus [40]): 0.25 µg/mL (≈ 0.262 µM)
- MIC (Staphylococcus aureus [41]): 0.25 µg/mL (≈ 0.262 µM)
- MIC (Staphylococcus aureus [42]): 0.5 µg/mL (≈ 0.524 µM)
